Published values pooled from the literature.
Each line is one published result; the experiments were not run side by side.
Target: Serine/threonine-protein kinase OSR1 (OXSR1, Homo sapiens, UniProt O95747)

SMILES | observed | action | technique | cell line | tested at | quantity | value
CCS(=O)(=O)c1cc2cc(C[C@@](O)(CC(C)(C)c3ccc(F)cc3C(N)=O)C(F)(F)F)[nH]c2cn1 | cell-free assay |  | competition with immobilised ligand |  | 1 µM | remaining binding | 88%
c1ccc(CNc2nc(N3CCOc4ccccc43)nc3c2CCCC3)cc1 | target engagement in cells | inhibitor | chemoproteomics |  | 20 mM | inhibition | -9%
COc1cc(Nc2cnc(C#N)c(O[C@H](C)CN(C)C)n2)ncc1-c1cnn(C)c1 | enzyme activity | inhibitor | radiometric |  | 1 µM | remaining activity | 115%
N#CC1c2c([nH]c3c(Cl)c(Cl)ccc23)C(=O)NC12CCCCC2 (racemic) | thermal stability |  | DSF |  | 10 µM | ΔTm | 0.1 °C
FC(F)(F)Oc1cccc(-c2cnc3ccc(-c4ccncc4)nn23)c1 | enzyme activity | inhibitor | radiometric |  | 1 µM | activity vs control | 97%
CO[C@@H](C)c1c(Nc2ccc([C@@H](N(C)C(=O)C3CCS(=O)(=O)CC3)C(F)(F)F)cc2)cnc2cc(Cl)nn12 | cell-free assay |  | competition with immobilised ligand |  | 1 µM | remaining binding | 100%
CS(=O)(=O)CCNCc1ccc(-c2ccc3ncnc(Nc4ccc(OCc5cccc(F)c5)c(Cl)c4)c3c2)o1 | cell-free assay |  |  |  | 0.5 µM | remaining signal | 105%
O=C(NS(=O)(=O)c1ccc(NCC2CCOCC2)c([N+](=O)[O-])c1)c1ccc(N2CCN(Cc3ccc(C(F)(F)F)cc3-c3ccc(Cl)cc3)CC2)cc1Oc1cnc2[nH]ccc2c1 | cell-free assay |  | competition with immobilised ligand |  | 1 µM | remaining binding | 83%
CCC1(CC)NC(=O)c2c(c3ccc(Cl)c(Cl)c3n2C)C1C#N (centres unmarked) | thermal stability |  | DSF |  | 10 µM | ΔTm | -0.3 °C
Cc1ccc(Nc2nccc(N(C)c3ccc4c(C)n(C)nc4c3)n2)cc1S(N)(=O)=O | enzyme activity | inhibitor |  |  | 0.5 µM | remaining activity | 103%
COc1ccc2c(O[C@@H]3C[C@H]4C(=O)N[C@]5(C(=O)O)CC5/C=C\CCCCC[C@H](NC(=O)OC5CCCC5)C(=O)N4C3)cc(-c3csc(NC(=O)C(C)C)n3)nc2c1C (some centres unmarked) | cell-free assay |  | competition with immobilised ligand |  | 1 µM | remaining binding | 82%
O=C(Nc1cnn(-c2csc(C(=O)NC3COC3)c2)c1)Nc1ccccc1Cl | enzyme activity | inhibitor |  |  | 5 µM | remaining activity | 92.6%
Cc1cc(NC(=O)c2cccc(S(F)(F)(F)(F)F)c2)cc(-n2ccn3nc(-c4cccnc4)cc23)c1 | cell-free assay |  | competition with immobilised ligand |  | 1 µM | remaining binding | 100%
Cn1c2c(c3ccc(Cl)c(Cl)c31)C(C#N)C1(CCN(C(=O)OC(C)(C)C)CC1)NC2=O (racemic) | thermal stability |  | DSF |  | 10 µM | ΔTm | -0.1 °C
Cc1ccc(C(=O)Nc2ccc(CN3CCN(C)CC3)c(C(F)(F)F)c2)cc1C#Cc1cnc2cccnn12 | enzyme activity | inhibitor |  |  | 23.5 nM | remaining activity | 96%
CCN1CCC2(CC1)NC(=O)c1c(c3ccc(Cl)c(Cl)c3n1C)C2C#N (racemic) | thermal stability |  | DSF |  | 10 µM | ΔTm | 0 °C
CCN1CCN(Cc2ccc(NC(=O)c3ccc(C)c(Oc4ccnc5[nH]ccc45)c3)cc2C(F)(F)F)CC1 | target engagement in cells | inhibitor | chemoproteomics | Huh-7 | 1 µM | inhibition | -64.3%
O=C1NC(=O)c2cc(Nc3ccc(F)cc3)c(Nc3ccc(F)cc3)cc21 | cell-free assay |  |  |  | 0.5 µM | remaining signal | 101%
O=C(Nc1cnn(-c2csc(C(=O)NC3COC3)c2)c1)Nc1c(F)cccc1Cl | enzyme activity | inhibitor |  |  | 5 µM | remaining activity | 96.5%
CCCCN(CCCC)C(=O)CN1C[C@H](c2cc(OC)c3c(c2)OCO3)[C@@H](C(=O)O)[C@@H]1CC(C)(C)CCC | cell-free assay |  | competition with immobilised ligand |  | 1 µM | remaining binding | 89.5%
C[C@@H]1CCN(C(=O)CC#N)C[C@@H]1N(C)c1ncnc2[nH]ccc12 | cell-free assay | inhibitor |  |  | 0.5 µM | remaining signal | 98.2%
CC1(C)NC(=O)c2[nH]c3c(Cl)c(Cl)ccc3c2C1C#N (centres unmarked) | thermal stability |  | DSF |  | 10 µM | ΔTm | -0.1 °C
CC(C)(O)[C@H]1CC[C@H](Nc2ccc3ncc(-c4cccc(C(F)(F)F)c4)n3n2)CC1 | enzyme activity | inhibitor |  |  | 1 µM | remaining activity | 102%
Cn1c2c(Cl)c(Cl)ccc2c2cc(N)[nH]c(=O)c21 | thermal stability |  | DSF |  | 10 µM | ΔTm | -0.2 °C
CCc1ccccc1C(=O)Nc1n[nH]c2c(C)c(F)c(C3C(C#N)=C(C)N(C)C(C)=C3C#N)cc12 | cell-free assay |  | competition with immobilised ligand |  | 1 µM | remaining binding | 100%
CCCCNc1ncc2c(-c3ccc(F)cc3)nn(C[C@H]3CC[C@H](N)CC3)c2n1 | target engagement in cells | inhibitor | chemoproteomics |  | 20 mM | inhibition | 8.2%
